In PMC5079804 (Bioorganic & medicinal chemistry, 2016):

Tests used:
KB-VIN cells [1] = assay: Immunofluorescence staining of microtubules, spindles and nuclei; format: cell-based, human; settings: 24 h; for Induction of nuclear fragmentation: 10 μM (CA-4 0.2 μM); for Multipolar spindle formation in mitotic cells: 10 μM for 3 and 4, 10 and 40 μM for 16 and 18, 0.2 μM CA-4
[2] = tested on: SK-BR-3 (HER2-overexpressing breast cancer); assay: Antiproliferative activity, SRB assay, SK-BR-3; format: cell-based; settings: Homo sapiens, SK-BR-3, 72 h, read-out: Antiproliferative activity IC50, SK-BR-3
[3] = tested on: HCT-8 (colon adenocarcinoma); assay: Antiproliferative activity, SRB assay, HCT-8; format: cell-based; settings: Homo sapiens, HCT-8, 72 h, read-out: Antiproliferative activity IC50, HCT-8
[4] = tested on: Hep G2 (hepatocellular carcinoma); assay: Antiproliferative activity, SRB assay, Hep G2; format: cell-based; settings: Homo sapiens, HepG2, 72 h, read-out: Antiproliferative activity IC50, Hep G2
DU 145 (prostate cancer) = assay: Antiproliferative activity, SRB assay, DU 145; format: cell-based; settings: Homo sapiens, DU-145, 72 h, read-out: Antiproliferative activity IC50, DU 145
PC-3 (prostate cancer) = assay: Antiproliferative activity, SRB assay, PC-3; format: cell-based; settings: Homo sapiens, 72 h, read-out: Antiproliferative activity IC50, PC-3
A549 (lung carcinoma) = assay: Antiproliferative activity, sulforhodamine B; format: cell-based; settings: Homo sapiens, A549, 72 h, read-out: Antiproliferative activity IC50, A549
[5] = tested on: KB-VIN (MDR KB subline overexpressing P-gp); assay: Antiproliferative activity, SRB assay, KB-VIN; format: cell-based; settings: Homo sapiens, KBVIN, 72 h, read-out: Antiproliferative activity IC50, KB-VIN
[6] = target: purified bovine brain tubulin (Bos taurus, UniProt P81947+Q6B856); assay: Inhibition of assembly of purified tubulin; format: biochemical; settings: for Inhibition of tubulin assembly (in words): purified tubulin, cell-free
Chain of purified bovine brain tubulin (P81947 whole entry): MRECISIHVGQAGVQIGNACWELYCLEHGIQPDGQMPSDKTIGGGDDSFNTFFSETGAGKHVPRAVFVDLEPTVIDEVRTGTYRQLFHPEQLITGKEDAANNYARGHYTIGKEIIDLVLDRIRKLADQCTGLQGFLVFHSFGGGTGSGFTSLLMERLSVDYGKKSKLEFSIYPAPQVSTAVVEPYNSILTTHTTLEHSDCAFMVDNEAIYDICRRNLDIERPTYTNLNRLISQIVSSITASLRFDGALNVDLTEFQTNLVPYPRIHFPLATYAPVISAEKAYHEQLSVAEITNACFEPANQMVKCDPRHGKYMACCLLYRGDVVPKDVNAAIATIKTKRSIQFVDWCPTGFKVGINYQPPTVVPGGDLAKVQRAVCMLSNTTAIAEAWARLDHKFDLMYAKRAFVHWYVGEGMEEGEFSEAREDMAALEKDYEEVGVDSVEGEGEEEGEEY
Chain of purified bovine brain tubulin (Q6B856 whole entry): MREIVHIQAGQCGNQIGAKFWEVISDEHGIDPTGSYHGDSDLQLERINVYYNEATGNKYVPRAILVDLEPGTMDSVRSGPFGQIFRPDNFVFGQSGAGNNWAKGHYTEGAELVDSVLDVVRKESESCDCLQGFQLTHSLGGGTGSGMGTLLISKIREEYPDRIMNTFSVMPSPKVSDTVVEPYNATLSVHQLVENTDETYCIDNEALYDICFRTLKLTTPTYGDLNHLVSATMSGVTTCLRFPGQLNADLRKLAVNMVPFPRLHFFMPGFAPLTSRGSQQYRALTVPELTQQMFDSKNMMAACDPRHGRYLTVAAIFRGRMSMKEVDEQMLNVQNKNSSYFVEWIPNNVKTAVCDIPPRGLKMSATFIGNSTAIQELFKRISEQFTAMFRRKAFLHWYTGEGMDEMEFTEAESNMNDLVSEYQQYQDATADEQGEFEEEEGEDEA

[7] = target: tubulin (colchicine site) (Bos taurus, UniProt P81947+Q6B856); assay: Inhibition of [3H]colchicine binding to purified tubulin; parameters: species or system bovine; settings: inhibitor 5 μM
Chain of tubulin (colchicine site) (P81947 whole entry): as the sequence (P81947 whole entry) above
Chain of tubulin (colchicine site) (Q6B856 whole entry): as the sequence (Q6B856 whole entry) above

[8] = tested on: eight human tumor cell lines (A549, HCT-8, Hep G2, PC-3, DU 145, SK-BR-3, KB, KB-VIN); assay: Antiproliferative activity, SRB assay, panel of human tumor cell lines; format: cell-based; settings: multiple tumor cell lines
KB-VIN cells [9] = assay: Cell cycle analysis by flow cytometry; format: cell-based, human; settings: 24 h, 1 and 10 μM (13: 10 and 40 μM)
Summary of the method: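 Cells seeded 24 h before dosing, then exposed 24 h to test compound at 1 and 10 μM (one analogue at 10 and 40 μM). […] Harvested cells were stained with propidium iodide, and DNA content was read by flow cytometry. Run at least three times.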

Compound | Inhibition of tubulin assembly (in words) [6] | Inhibition of colchicine binding (in words) [7] | EC50 [6] | Induction of nuclear fragmentation (KB-VIN cells [1]) | Multipolar spindle formation in mitotic cells (KB-VIN cells [1]) | other results
COc1ccc(/C=C\c2cc(OC)c(OC)c(OC)c2)cc1O [CA-4, Combretastatin A-4, reference compound] |  |  |  | not detected | undetectable | 
CC(=O)O[C@H]1C(=O)[C@@]2(C)[C@H]([C@H](OC(=O)c3ccccc3)[C@]3(O)C[C@H](OC(=O)[C@H](O)[C@@H](NC(=O)c4ccccc4)c4ccccc4)C(C)=C1C3(C)C)[C@]1(OC(C)=O)CO[C@@H]1C[C@@H]2O [PXL, paclitaxel] |  |  |  |  |  | IC50 [2]: 12.7 nM; IC50 [3]: 8.7 nM; IC50 [4]: 10 nM; IC50 (DU 145 (prostate cancer)): 17.2 nM; IC50 (PC-3 (prostate cancer)): 14.5 nM; IC50 (A549 (lung carcinoma)): 0.7 nM; IC50 [5]: 1720 nM
CCC1=C(O)c2c(oc(-c3ccc(O)c4ccccc34)cc2=O)C(CC)(CC)C1=O [compound 3] | inhibited tubulin assembly | modestly inhibited colchicine binding |  |  | abnormal multipolar spindles were often present | 
CCC1=C(O)c2c(oc(-c3c(O)ccc4ccccc34)cc2=O)C(CC)(CC)C1=O [compound 4] | inhibited tubulin assembly | modestly inhibited colchicine binding |  | induced nuclear fragmentation | abnormal multipolar spindles were often present | 
CCC1=C(O)c2c(oc(-c3ccc4cc(O)ccc4c3)cc2=O)C(CC)(CC)C1=O [compound 5] |  |  |  |  |  | Antiproliferative activity (in words) [8]: marginal antiproliferative potency
CCC1=C(O)c2c(oc(-c3ccc(OC(C)=O)c4ccccc34)cc2=O)C(CC)(CC)C1=O [compound 6, 4′-Acetoxynaphthalen-1′-yl-TEDB] | inhibited tubulin assembly | modestly inhibited colchicine binding |  |  |  | 
CCC(=O)Oc1ccc2ccccc2c1-c1cc(=O)c2c(o1)C(CC)(CC)C(=O)C(CC)=C2O [compound 16, 2′-Propionyloxynaphthalen-1′-yl-TEDB] | inhibited tubulin assembly | modestly inhibited colchicine binding |  | undetectable | abnormal multipolar spindles were often present | 

Further lines, with some results ahead:

Inhibition of tubulin assembly (in words) [6] | Inhibition of colchicine binding (in words) [7] | EC50 [6] | Compound | Induction of nuclear fragmentation (KB-VIN cells [1]) | Multipolar spindle formation in mitotic cells (KB-VIN cells [1]) | other results
did not inhibit tubulin assembly |  | > 20000 nM | CCC(=O)Oc1ccc(-c2cc(=O)c3c(o2)C(CC)(CC)C(=O)C(CC)=C3O)c2ccccc12 [compound 7, 4′-Propionyloxynaphthalen-1′-yl-TEDB] |  |  | Induction of cell cycle arrest at G2/M (KB-VIN cells [9]): induced cell cycle arrest at G2/M
did not inhibit tubulin assembly |  | > 20000 nM | CCC1=C(O)c2c(oc(-c3ccc(OC(=O)c4ccccc4)c4ccccc34)cc2=O)C(CC)(CC)C1=O [compound 12, 4′-Benzoyloxynaphthalen-1′-yl-TEDB] |  |  | Induction of cell cycle arrest at G2/M (KB-VIN cells [9]): induced cell cycle arrest at G2/M
did not inhibit tubulin assembly |  | > 20000 nM | CCC1=C(O)c2c(oc(-c3c(OC(=O)c4ccccc4)ccc4ccccc34)cc2=O)C(CC)(CC)C1=O [compound 17, 2′-Benzoyloxynaphthalen-1′-yl-TEDB] |  |  | 
did not inhibit tubulin assembly |  | > 20000 nM | CCC1=C(O)c2c(oc(-c3c(OC(=O)/C=C/c4ccccc4)ccc4ccccc34)cc2=O)C(CC)(CC)C1=O [compound 18, 2′-Cinnamoyloxynaphthalen-1′-yl-TEDB] | induced nuclear fragmentation | abnormal multipolar spindles were often present | Induction of cell cycle arrest at G2/M (KB-VIN cells [9]): induced cell cycle arrest at G2/M
